{"source": "paper PMC9998351", "about": "(Steroids, 2023)", "key": {"[1]": {"assay": "Intravenous pharmacokinetics in rats", "assay_type": "in vivo", "conditions": "for Cmax/D / Tmax / AUCinf / AUClast / C0 / CL / Cmax / T1/2 / Vss / Vz / AUC(0-inf) / AUC(0-t) / clearance / half-life / Vd: 1 mg/kg IV; for AUC(0-inf): AUCinf; for AUC(0-t): AUClast; for clearance: CL", "summary_of_the_method": "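Single 1 mg/kg IV dose to jugular-vein-catheterised Sprague Dawley rats (8–12 wk, 3/sex), given in cremophor:ethanol:saline (1:1:8), pH 4.0 (acetic acid), at 10 ml/kg. EDTA blood was taken at 5, 15, 30 min, 1, 2, 4, 6 and 24 h for plasma. Plasma was prepared by acetonitrile precipitation and aqueous dilution, then run on LC-MS/MS (positive ESI, MRM 439.2>371.2, abiraterone internal standard). Noncompartmental PK.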"}, "[2]": {"assay": "Oral pharmacokinetics and bioavailability in rats", "assay_type": "in vivo", "conditions": "for bioavailability: both; for bioavailability / AUC(0-t) / CL/F: Sprague Dawley, rat, plasma; for AUC% Extrap / Cmax/D / AUClast / Cmax / AUC(0-t) / CL/F: female rats; for AUC(0-t) / CL/F: female; for AUC(0-t): AUClast", "summary_of_the_method": "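Sprague Dawley rats (8–12 wk, 3/sex/group, catheterised jugular vein) got one oral gavage dose of 10 or 50 mg/kg. Dose was a solution in cremophor:ethanol:saline (1:1:8), pH 4.0, at 10 ml/kg. EDTA plasma was collected at 5, 15, 30 min, 1, 2, 4, 6 and 24 h, precipitated with acetonitrile, and quantified by LC-MS/MS against abiraterone internal standard. Noncompartmental parameters; bioavailability from oral AUClast versus IV.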"}, "[3]": {"conditions": "female rats, individual rat, 1 mg/kg"}, "[4]": {"conditions": "female, Sprague Dawley, rat, plasma, iv, 1 mg/kg, female rats, GeoMean"}, "[5]": {"conditions": "female, Sprague Dawley, rat, plasma, iv, 1 mg/kg, female rats, individual rat"}, "[6]": {"conditions": "male rats, individual rat, 1 mg/kg"}, "[7]": {"conditions": "male, Sprague Dawley, rat, plasma, iv, 1 mg/kg, male rats, GeoMean (third rat excluded)"}, "[8]": {"conditions": "10 mg/kg PO, individual rat, listed as VNPP433-3β, 10 mg/kg"}, "[9]": {"conditions": "50 mg/kg PO, individual rat, listed as VNPP433-3β, 50 mg/kg"}, "[10]": {"conditions": "po, 10 mg/kg, 10 mg/kg PO, GeoMean"}, "[11]": {"conditions": "po, 10 mg/kg, 10 mg/kg PO, individual rat"}}, "note": "Where “and” joins values, the source holds several entries; their conditions need not be identical. Identical values can stand only once."}
{"smiles": "C[C@]12CC[C@H](n3ccnc3)CC1=CC[C@@H]1[C@@H]2CC[C@]2(C)C(n3cnc4ccccc43)=CC[C@@H]12", "note": "[Compound 2, 3β-(1H-imidazole-1-yl)-17-(1H-benzimidazole-1-yl)-androsta-5,16-diene]", "values": [{"measurement": "Cmax/D", "setting": "[1]; female rats, GeoMean", "result": 311, "unit": "ng/mL/mg/kg"}, {"measurement": "Tmax", "setting": "[1]; female rats, individual rat", "result": 0.0833, "unit": "h"}, {"measurement": "AUCinf", "setting": "[1]; [3]", "result": "199 µg·min/mL and 171 µg·min/mL"}, {"measurement": "AUClast", "setting": "[1]; [3]", "result": "140 µg·min/mL and 126 µg·min/mL"}, {"measurement": "C0", "setting": "[1]; [3]", "result": "342 ng/mL and 418 ng/mL"}, {"measurement": "CL", "setting": "[1]; [3]", "result": "5.03 mL/min/kg and 5.85 mL/min/kg"}, {"measurement": "Cmax", "setting": "[1]; [3]", "result": "291 ng/mL and 350 ng/mL"}, {"measurement": "Cmax/D", "setting": "[1]; [3]", "result": "296 ng/mL/mg/kg and 291 ng/mL/mg/kg and 350 ng/mL/mg/kg"}, {"measurement": "T1/2", "setting": "[1]; [3]", "result": "15.0 h and 13.8 h"}, {"measurement": "Tmax", "setting": "[1]; [3]", "result": "0.25 h and 0.0833 h"}, {"measurement": "Vss", "setting": "[1]; [3]", "result": "5.99 L/kg and 6.31 L/kg"}, {"measurement": "Vz", "setting": "[1]; [3]", "result": "6.51 L/kg and 6.98 L/kg"}, {"measurement": "AUC(0-inf)", "setting": "[1]; [4]", "result": 3380, "unit": "ng·h/mL"}, {"measurement": "AUC(0-inf)", "setting": "[1]; [5]", "result": 4130, "unit": "ng·h/mL"}, {"measurement": "AUC(0-t)", "setting": "[1]; [4]", "result": 2400, "unit": "ng·h/mL"}, {"measurement": "AUC(0-t)", "setting": "[1]; [5]", "result": 2800, "unit": "ng·h/mL"}, {"measurement": "C0", "setting": "[1]; female, Sprague Dawley, rat, plasma, iv, 1 mg/kg, C0, female rats, GeoMean", "result": 333, "unit": "ng/mL"}, {"measurement": "C0", "setting": "[1]; female, Sprague Dawley, rat, plasma, iv, 1 mg/kg, C0, female rats, individual rat", "result": 259, "unit": "ng/mL"}, {"measurement": "clearance", "setting": "[1]; [4]", "result": 4.92, "unit": "mL/min/kg"}, {"measurement": "clearance", "setting": "[1]; [5]", "result": 4.04, "unit": "mL/min/kg"}, {"measurement": "Cmax", "setting": "[1]; female, Sprague Dawley, rat, plasma, iv, 1 mg/kg, Cmax, female rats, GeoMean", "result": 311, "unit": "ng/mL"}, {"measurement": "Cmax", "setting": "[1]; female, Sprague Dawley, rat, plasma, iv, 1 mg/kg, Cmax, female rats, individual rat", "result": 296, "unit": "ng/mL"}, {"measurement": "half-life", "setting": "[1]; female, Sprague Dawley, rat, plasma, iv, 1 mg/kg, T1/2, female rats, GeoMean", "result": 14.3, "unit": "h"}, {"measurement": "half-life", "setting": "[1]; female, Sprague Dawley, rat, plasma, iv, 1 mg/kg, T1/2, female rats, individual rat", "result": 14.1, "unit": "h"}, {"measurement": "Tmax", "setting": "[1]; female, Sprague Dawley, rat, plasma, iv, 1 mg/kg, Tmax, female rats, GeoMean", "result": 0.12, "unit": "h"}, {"measurement": "Vd", "setting": "[1]; female, Sprague Dawley, rat, plasma, iv, 1 mg/kg, Vss, female rats, GeoMean", "result": 5.73, "unit": "L/kg"}, {"measurement": "Vd", "setting": "[1]; female, Sprague Dawley, rat, plasma, iv, 1 mg/kg, Vss, female rats, individual rat", "result": 4.96, "unit": "L/kg"}, {"measurement": "Vd", "setting": "[1]; female, Sprague Dawley, rat, plasma, iv, 1 mg/kg, Vz, female rats, GeoMean", "result": 6.08, "unit": "L/kg"}, {"measurement": "Vd", "setting": "[1]; female, Sprague Dawley, rat, plasma, iv, 1 mg/kg, Vz, female rats, individual rat", "result": 4.93, "unit": "L/kg"}, {"measurement": "Overt toxic effects during conduct of PK study", "setting": "[1]; male and female rats, single dose 1 mg/kg IV, 10 or 50 mg/kg PO", "result": "No overt toxic effects were observed"}, {"measurement": "Cmax/D", "setting": "[1]; male rats, GeoMean (third rat excluded)", "result": 305, "unit": "ng/mL/mg/kg"}, {"measurement": "AUCinf", "setting": "[1]; [6]", "result": "64.0 µg·min/mL and 321 µg·min/mL"}, {"measurement": "AUClast", "setting": "[1]; [6]", "result": "46.6 µg·min/mL and 139 µg·min/mL"}, {"measurement": "C0", "setting": "[1]; [6]", "result": 443, "unit": "ng/mL"}, {"measurement": "CL", "setting": "[1]; [6]", "result": "15.6 mL/min/kg and 3.11 mL/min/kg"}, {"measurement": "Cmax", "setting": "[1]; [6]", "result": 392, "unit": "ng/mL"}, {"measurement": "Cmax/D", "setting": "[1]; [6]", "result": "237 ng/mL/mg/kg and 392 ng/mL/mg/kg"}, {"measurement": "T1/2", "setting": "[1]; [6]", "result": "2.96 h and 31.4 h"}, {"measurement": "Vss", "setting": "[1]; [6]", "result": 8.14, "unit": "L/kg"}, {"measurement": "Vz", "setting": "[1]; [6]", "result": "4.00 L/kg and 8.46 L/kg"}, {"measurement": "AUC(0-inf)", "setting": "[1]; [7]", "result": 2380, "unit": "ng·h/mL"}, {"measurement": "AUC(0-t)", "setting": "[1]; [7]", "result": 1340, "unit": "ng·h/mL"}, {"measurement": "C0", "setting": "[1]; male, Sprague Dawley, rat, plasma, iv, 1 mg/kg, C0, male rats, GeoMean (third rat excluded)", "result": 336, "unit": "ng/mL"}, {"measurement": "C0", "setting": "[1]; male, Sprague Dawley, rat, plasma, iv, 1 mg/kg, C0, male rats, individual rat", "result": 254, "unit": "ng/mL"}, {"measurement": "clearance", "setting": "[1]; [7]", "result": 6.97, "unit": "mL/min/kg"}, {"measurement": "Cmax", "setting": "[1]; male, Sprague Dawley, rat, plasma, iv, 1 mg/kg, Cmax, male rats, GeoMean (third rat excluded)", "result": 305, "unit": "ng/mL"}, {"measurement": "Cmax", "setting": "[1]; male, Sprague Dawley, rat, plasma, iv, 1 mg/kg, Cmax, male rats, individual rat", "result": 237, "unit": "ng/mL"}, {"measurement": "half-life", "setting": "[1]; male, Sprague Dawley, rat, plasma, iv, 1 mg/kg, T1/2, male rats, GeoMean (third rat excluded)", "result": 9.64, "unit": "h"}, {"measurement": "Tmax", "setting": "[1]; male, Sprague Dawley, rat, plasma, iv, 1 mg/kg, Tmax, male rats, GeoMean (third rat excluded)", "result": 0.0833, "unit": "h"}, {"measurement": "Tmax", "setting": "[1]; male, Sprague Dawley, rat, plasma, iv, 1 mg/kg, Tmax, male rats, individual rat", "result": 0.0833, "unit": "h"}, {"measurement": "Vd", "setting": "[1]; male, Sprague Dawley, rat, plasma, iv, 1 mg/kg, Vss, male rats, GeoMean (third rat excluded)", "result": 5.81, "unit": "L/kg"}, {"measurement": "Vd", "setting": "[1]; male, Sprague Dawley, rat, plasma, iv, 1 mg/kg, Vss, male rats, individual rat", "result": 4.14, "unit": "L/kg"}, {"measurement": "Vd", "setting": "[1]; male, Sprague Dawley, rat, plasma, iv, 1 mg/kg, Vz, male rats, GeoMean (third rat excluded)", "result": 5.82, "unit": "L/kg"}, {"measurement": "bioavailability", "setting": "[2]; oral", "result": "32 to 47", "unit": "%"}, {"measurement": "bioavailability", "setting": "[2]; po, 10 mg/kg", "result": "32 to 34", "unit": "%"}, {"measurement": "AUC% Extrap", "setting": "[2]; 10 mg/kg PO, GeoMean", "result": 81.9, "unit": "%"}, {"measurement": "Cmax/D", "setting": "[2]; 10 mg/kg PO, GeoMean", "result": 59.4, "unit": "ng/mL/mg/kg"}, {"measurement": "AUC% Extrap", "setting": "[2]; [8]", "result": "76.9% and 88.6% and 80.8%"}, {"measurement": "AUClast", "setting": "[2]; [8]", "result": "484 µg·min/mL and 785 µg·min/mL"}, {"measurement": "Cmax", "setting": "[2]; [8]", "result": "408 ng/mL and 681 ng/mL"}, {"measurement": "Cmax/D", "setting": "[2]; [8]", "result": "75.5 ng/mL/mg/kg and 40.8 ng/mL/mg/kg and 68.1 ng/mL/mg/kg"}, {"measurement": "Cmax/D", "setting": "[2]; 50 mg/kg PO, GeoMean", "result": 90.0, "unit": "ng/mL/mg/kg"}, {"measurement": "AUClast", "setting": "[2]; [9]", "result": "5560 µg·min/mL and 4300 µg·min/mL"}, {"measurement": "Cmax", "setting": "[2]; [9]", "result": "4820 ng/mL and 4320 ng/mL"}, {"measurement": "Cmax/D", "setting": "[2]; [9]", "result": "87.6 ng/mL/mg/kg and 96.4 ng/mL/mg/kg and 86.4 ng/mL/mg/kg"}, {"measurement": "AUC(0-t)", "setting": "[2]; [10]", "result": 11600, "unit": "ng·h/mL"}, {"measurement": "AUC(0-t)", "setting": "[2]; [11]", "result": 14900, "unit": "ng·h/mL"}, {"measurement": "CL/F", "setting": "[2]; [10]", "result": 2.46, "unit": "mL/min/kg"}, {"measurement": "CL/F", "setting": "[2]; [11]", "result": 2.58, "unit": "mL/min/kg"}]}
